Assay outcomes deposited in PubChem by several laboratories.
UBC13 polyUb: inhibitors of human UBC13 polyubiquitin chain formation. TR-FRET. inhibition, % at 20 µM. 0.47% of 330,000 active. AID 485273; in the data active means inhibition above about 45%, passing the limit was not always enough
UCH37 inh: blocks the human deubiquitinase UCH37; inhibition, % (test concentration not listed); purified proteasome/UCH37, Ub-AMC cleavage fluorescence; 0.33% of 330,000 active; Q9Y5K5;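 active means mean inhibition over replicate wells above about 20%, limit read from the data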
Target sequence (Q9Y5K5 whole entry, looked up): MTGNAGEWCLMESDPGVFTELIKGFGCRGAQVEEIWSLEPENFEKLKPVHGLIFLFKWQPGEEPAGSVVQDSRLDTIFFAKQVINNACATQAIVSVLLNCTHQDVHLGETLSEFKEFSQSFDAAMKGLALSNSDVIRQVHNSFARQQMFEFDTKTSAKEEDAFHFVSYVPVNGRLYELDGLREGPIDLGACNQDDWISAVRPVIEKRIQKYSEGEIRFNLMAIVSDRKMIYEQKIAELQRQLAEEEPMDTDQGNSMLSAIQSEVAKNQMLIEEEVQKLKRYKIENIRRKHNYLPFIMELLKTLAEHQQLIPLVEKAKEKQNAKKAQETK
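Schedule: 30 min plus 25 min, room temperature / Material: human UCH37 within purified proteasomes / Technique: AMC fluorescence intensity at 355/460 nm / Buffer or medium: pH 7.4 Tris-HCl (50 mM) with ovalbumin, ATP-MgCl2, DTT / Controls: wells without proteasome as full block, compound-free enzyme plus substrate as uninhibited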
PP5 primary: PP5 (human) phosphatase inhibition; purified PP5c, OMFP substrate fluorescence; P53041; 0.18% of 320,000 active; inhibition, % at 6.7 µM;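 active means inhibition above the campaign's mean inhibition across all tested compounds plus 3 SD, cut at about 9.5% in these data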
PREPL inhibitor: inhibits the human prolyl oligopeptidase-like enzyme | Q4J6C6 | recombinant PREPL, fluorescence polarization activity-based probe | inhibition, % at 5.96 µM | 0.68% of 320,000 active
PP1 counter: blocks human PP1-alpha phosphatase, a PP5 counter-screen. P62136. purified PP1alpha, OMFP fluorescence. inhibition, % at 6.7 µM. 0.9% of 320,000 active;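 active means inhibition above the mean inhibition of all tested compounds plus 3 SD, computed separately for each screening campaign, cut at about 15% in these data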
Target sequence (P62136 whole entry, looked up): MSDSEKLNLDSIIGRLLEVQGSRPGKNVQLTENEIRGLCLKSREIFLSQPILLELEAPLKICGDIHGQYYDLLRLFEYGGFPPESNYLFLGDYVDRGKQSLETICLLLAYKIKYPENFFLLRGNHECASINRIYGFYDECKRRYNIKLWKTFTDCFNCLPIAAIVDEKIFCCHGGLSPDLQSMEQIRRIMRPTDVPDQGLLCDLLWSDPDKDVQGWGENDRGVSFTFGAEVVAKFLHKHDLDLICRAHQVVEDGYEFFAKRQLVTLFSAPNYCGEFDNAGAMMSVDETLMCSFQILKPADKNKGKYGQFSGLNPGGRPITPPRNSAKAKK
CTSL1 counter: counter-screen for PFM18AAP inhibitors: inhibitors of F. hepatica cathepsin L1. recombinant F. hepatica cathepsin L1, Z-Leu-Arg-MCA fluorescence. inhibition, % at 5.96 µM. 0.49% of 300,000 active. AID 1906;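 active means inhibition above the mean of all tested compounds plus 3 SD, set per screening campaign, cut at about 17% in these data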
PP1 inh confirm: confirmation of human PP1 phosphatase inhibitors. purified PP1alpha, OMFP substrate fluorescence. shares compounds with PP1 counter. 52% of 1,900 active. inhibition, % at 6.7 µM;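 active means mean PP1 inhibition above a set limit taken from the earlier primary screen, cut at about 15% in these data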
PP5 inh counter: PP5 phosphatase inhibition, counter-screen for PP1 inhibitors. purified PP5c, OMFP fluorescence. 4% of 1,900 active. shares compounds with PP1 counter. AID 2360. inhibition, % at 6.7 µM;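 active means mean PP5 inhibition over triplicate wells above about 9.5% taken from the earlier PP1 screen, limit read from the data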
PREPL inh cf: confirmation of human PREPL enzyme inhibitors; shares compounds with PREPL inhibitor; recombinant PREPL, fluorescence polarization activity probe; inhibition, % at 5.96 µM; 67% of 2,000 active
Casp3 UBC13 ctr: caspase-3 inhibition (UBC13 counter-screen); Recombinant caspase-3, Caspase-Glo 3/7 luminescence, 60 min; inhibition, % at 20 µM; shares compounds with UBC13 polyUb; 4% of 1,400 active;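 active means mean inhibition across replicates above about 26%, limit read from the data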
UBC13 confirm: human UBC13 polyubiquitin inhibition, confirmed; shares compounds with UBC13 polyUb; UBC13 polyubiquitination, TR-FRET, biochemical; inhibition, % at 10 µM; 68% of 1,400 active; AID 488859; in the data active means inhibition above about 45%
Each line names hits and unclear results; the compound was inactive in the other large screens (follow-up assays come after a bar, where shown). Only some compounds are listed: those with a hit (about 2.3% of all), similar ones and a draw of the others. Unless noted, no stated cut-off is given here; in the data, active means inhibition above about 43%; inactive means the rest.

COc1ccc2c(c1)c(C(O)CN1CCN(Cc3ccc4c(c3)OCO4)CC1)c(C)n2C (stereo not drawn)	PREPL inhibitor 47 | PREPL inh cf inactive
C/C=C(\C)C(=O)Nc1cccc(C2=NOC3(C2)C[C@@H](C(N)=O)N(C(=O)c2cc([N+](=O)[O-])cc([N+](=O)[O-])c2C)C3)c1 (stereo partly drawn)	none
C(=Nc1nccs1)Nc1nccs1	none (no result: UBC13 polyUb, PP5 primary, PREPL inhibitor, PP1 counter, CTSL1 counter)
COc1cc(/C=N/n2c(C)n[nH]c2=S)ccc1OCc1ccc(F)cc1	PREPL inhibitor 50 (no result: UCH37 inh) | PREPL inh cf inactive
O=C1c2cccc3cccc(c23)C(=O)N1c1nccs1	none
CC(=O)Nc1cccc(C(=O)/C=C/c2ccco2)c1	none
N=C1/C(=C\c2ccc(-c3cc(Cl)cc(Cl)c3)o2)C(=O)N=C2SC=C(c3ccccc3)N12	none
CC(CC(=O)NCCCN1CCOCC1)=NNC(=O)COc1cccc2ccccc12	none (no result: UBC13 polyUb, PP5 primary, PREPL inhibitor, PP1 counter, CTSL1 counter)
Cn1c(NC(=O)C[n+]2cc(-c3ccc(Cl)cc3)n3c2CCC3)cc(=O)n(C)c1=O	PREPL inhibitor 43 | PREPL inh cf 46
CCCCCCCCCCOC(=O)Cn1c(COc2ccc(Cl)cc2)[n+](C)c2ccccc21	UBC13 polyUb 100, PP1 counter 48 (no result: UCH37 inh) | PP1 inh confirm 21 | PP5 inh counter inactive | Casp3 UBC13 ctr inactive | UBC13 confirm 89
C#CCOCCOCCOCCNc1nc(N2CCN(C(=O)[C@H]([C@@H](C)CC)n3cc(CCCN=C(N)N)nn3)CC2)nc(N2CCN(C(=O)[C@H](C)n3cc(CCCN=C(N)N)nn3)CC2)n1	none
COc1c(-c2ccc(O)cc2)oc2cc(O)cc(O)c2c1=O	none
Cc1cccc(-n2c(C)cc(C=NNC(=O)c3cccs3)c2C)c1	none (no result: UBC13 polyUb, PP5 primary, PREPL inhibitor, PP1 counter, CTSL1 counter)
COc1cc(OC)c2c(-c3ccccc3)cc(=O)oc2c1C(CCN1CCCC(C)C1)c1ccc(N(C)C)cc1 (stereo not drawn)	none
COc1ccc(OCC(=O)NN=Cc2ccc(O[C@@H]3O[C@H](CO)[C@@H](O)[C@H](O)[C@H]3O)cc2)cc1	none (no result: UBC13 polyUb, PP5 primary, PREPL inhibitor, PP1 counter, CTSL1 counter)
COCCCNC(=O)c1c(NC(=O)c2cccs2)sc2c1CCCC2	PREPL inhibitor 44 | PREPL inh cf inactive
CC(COc1ccccc1)=NNC(=O)c1nnn(-c2nonc2N)c1CSc1ccccc1	none (no result: UBC13 polyUb, PP5 primary, PREPL inhibitor, PP1 counter, CTSL1 counter)
O=C(O)[C@H]1CCCC[C@H]1C(=O)Nc1ccc(Nc2ccccc2)cc1	PREPL inhibitor 93 | PREPL inh cf inactive
CCN1CCN(Cc2ccc(NC(=O)c3cc(NC(=O)c4cncc(-c5cccs5)c4)cc(OC)c3)cc2C(F)(F)F)CC1	UBC13 polyUb 102, PP1 counter 19 (no result: UCH37 inh) | PP1 inh confirm inactive | PP5 inh counter inactive | Casp3 UBC13 ctr inactive | UBC13 confirm 91
CCCCCCOc1ccc(/C(C)=N/NC2=NCCN2)cc1[N+](=O)[O-]	UBC13 polyUb 94, PP1 counter 20 (no result: UCH37 inh) | PP1 inh confirm inactive | PP5 inh counter inactive | Casp3 UBC13 ctr inactive | UBC13 confirm 98
Cc1cccc2cc(-c3ccccc3)c(-c3ccccc3)c[n+]12	PREPL inhibitor 58 (no result: UBC13 polyUb) | PREPL inh cf 46
CCN(CC(=O)Nc1c(F)cccc1F)C(=O)CCCOc1ccccc1	none (no result: UBC13 polyUb, PP5 primary, PREPL inhibitor, PP1 counter, CTSL1 counter)
CCCCCCCCCCOC(=O)Cn1c(COc2ccc(OC)cc2)[n+](C)c2ccccc21	UBC13 polyUb 63, PP1 counter 35 (no result: UCH37 inh) | PP1 inh confirm inactive | PP5 inh counter inactive | Casp3 UBC13 ctr inactive | UBC13 confirm 81
CCC(COC)Oc1cc(NCc2ccccc2)c2ncn(C(C)C)c2c1 (stereo not drawn)	PREPL inhibitor 52 (no result: CTSL1 counter) | PREPL inh cf inactive
CCOc1ccc(-c2c(C(=O)NN=Cc3c[nH]c4ccccc34)nnn2-c2nonc2N)cc1	none (no result: UBC13 polyUb, PP5 primary, PREPL inhibitor, PP1 counter, CTSL1 counter)
Cc1nccn1CC(=O)NN=Cc1cccs1	none (no result: UBC13 polyUb, PP5 primary, PREPL inhibitor, PP1 counter, CTSL1 counter)
CCC(CO)Oc1cc(NCc2ccccc2Cl)c2ncn(C(C)C)c2c1 (stereo not drawn)	PREPL inhibitor 60 (no result: CTSL1 counter) | PREPL inh cf inactive
Cc1ccc2nc(-c3sc4nc(C)cc(C)c4c3N)[nH]c2c1	PREPL inhibitor 73 | PREPL inh cf inactive
FC(F)(F)c1cc(CCN2CCNC[C@H]2Cc2cccc3ccccc23)cc(C(F)(F)F)c1	UBC13 polyUb 96, PP1 counter 23 (no result: UCH37 inh) | PP1 inh confirm inactive | PP5 inh counter inactive | Casp3 UBC13 ctr inactive | UBC13 confirm 98
